Screening results from PubChem BioAssay.
Ecoli tolC = E. coli tolC mutant growth inhibition; E. coli BW25113 tolC mutant growth, OD615; AID 573; hit rate 2.2% among 65,000; growth inhibition, % at 10 µM (by protocol);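 active means growth inhibition at or above a cutoff equal to the mean over every tested compound plus 3 SD, cut at about 60% in these data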;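 further: growth measured after 20 h incubation at 37 °C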
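Assay system: tolC-deleted E. coli BW25113. Medium: kanamycin-containing LB broth (50 µg/mL). Dosing: 10 µM final, single dose. Timing: bacterial growth with compound for 20 h at 37 °C. Detection: A615 absorbance measurement. Read-out basis: growth inhibition in percent.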
E coli WT exp = blocks growth of wild type E. coli BW25113. OD600 absorbance. growth inhibition, % at 100 µM. hit rate 0.15% among 98,000;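 active means growth inhibition above about 50% at one test dose, limit read from the data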;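 further: growth measured after 20 h incubation at 37 °C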
Cav3 T inh = inhibitors of human Cav3.2 T-type calcium channel; Cav3.2-expressing cells, Fluo-4 calcium fluorescence FDSS; hits give low values; B-score at 10 µM; hit rate 4% among 100,000; AID 449739;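 active means single-dose well whose peak fluorescence ratio is a statistical outlier from its plate by either plate-standardised score or position-corrected B-score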
PTK2B oligo ant = antagonists of human Pyk2 oligomerization. hit rate 0.83% among 99,000. z-score (the deposit names both 25 µM and 10 µM). Q293 cells, Pyk2 FERM NanoBiT luminescence; hits give low values. Q14289;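 active means Z-score of -3 or lower, scaled per plate to the spread of control and sample wells; inactive means z-score above -3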;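 further: negative z-score means lost luminescence so less FERM oligomerization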
Target sequence (Q14289 whole entry, looked up): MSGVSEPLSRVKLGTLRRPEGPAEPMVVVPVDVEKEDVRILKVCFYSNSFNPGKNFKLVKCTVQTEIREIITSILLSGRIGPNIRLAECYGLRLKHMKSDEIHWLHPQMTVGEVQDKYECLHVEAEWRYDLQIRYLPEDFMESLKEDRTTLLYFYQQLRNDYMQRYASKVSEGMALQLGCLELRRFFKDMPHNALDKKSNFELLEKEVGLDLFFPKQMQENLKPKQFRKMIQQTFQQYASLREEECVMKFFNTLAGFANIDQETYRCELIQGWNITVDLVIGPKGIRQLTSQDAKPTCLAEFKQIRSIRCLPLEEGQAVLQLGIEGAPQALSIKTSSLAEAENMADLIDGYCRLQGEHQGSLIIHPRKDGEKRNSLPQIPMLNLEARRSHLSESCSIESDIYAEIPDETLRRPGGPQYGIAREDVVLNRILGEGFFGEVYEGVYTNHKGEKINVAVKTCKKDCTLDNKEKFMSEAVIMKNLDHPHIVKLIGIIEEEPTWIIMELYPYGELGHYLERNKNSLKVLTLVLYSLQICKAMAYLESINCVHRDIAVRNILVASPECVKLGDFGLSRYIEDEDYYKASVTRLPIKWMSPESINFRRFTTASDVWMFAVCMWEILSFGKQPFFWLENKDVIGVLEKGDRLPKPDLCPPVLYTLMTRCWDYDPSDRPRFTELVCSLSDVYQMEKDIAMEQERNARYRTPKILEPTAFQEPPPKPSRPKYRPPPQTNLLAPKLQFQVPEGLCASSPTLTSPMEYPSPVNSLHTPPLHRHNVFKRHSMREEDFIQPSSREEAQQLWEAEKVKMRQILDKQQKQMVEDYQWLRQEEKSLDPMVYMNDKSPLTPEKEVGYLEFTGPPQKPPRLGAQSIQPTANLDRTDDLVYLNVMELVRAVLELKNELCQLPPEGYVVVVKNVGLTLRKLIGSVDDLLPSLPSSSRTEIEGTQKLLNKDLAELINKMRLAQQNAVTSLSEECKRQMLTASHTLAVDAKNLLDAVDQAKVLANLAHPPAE
PostGolgi ctrl = growth of the yeast control strain, post-Golgi counter-screen; hit rate 5% among 98,000; efflux-deficient yeast background strain, growth absorbance A615, 16 h; inhibition, % at 10 µM; AID 738
PostGolgi yeast = growth inhibition of a yeast mutant, post-Golgi transport screen. post-Golgi transport phenotypic cell assay. inhibition, % at 10 µM. hit rate 0.9% among 98,000. AID 739;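 further: yeast cells grown in 1536-well plates; yeast grown about 18 h at 30C before absorbance read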
Hits are given with their value. Only some compounds are listed: those with a hit (about 8.7% of all), similar ones and a draw of the others. Unless noted, no stated cut-off is given here; in the data, active means inhibition above about 30%; inactive means the rest.

O=C(NCc1ccc(Cl)cc1)C(=O)NCC1OCCN1S(=O)(=O)c1ccc2c(c1)OCCO2 (configuration not stated) was read as Cav3 T inh -5.1.
`CCc1c(C(C)O)oc2ccc3c(C)cc(=O)oc3c12` (configuration not stated) gave Ecoli tolC inactive, E coli WT exp inactive, Cav3 T inh inactive, PostGolgi ctrl inactive and PostGolgi yeast inactive.
CCC(=O)Nc1ccc(S(=O)(=O)N2CCc3ccccc3C2)cc1 was read as Ecoli tolC inactive, E coli WT exp inactive, Cav3 T inh -4.5, PostGolgi ctrl inactive and PostGolgi yeast inactive.
CC/C(=N\n1nnnc1Nc1ccccc1)c1ccccc1 was read as Cav3 T inh -5.7 and PTK2B oligo ant inactive.
For COc1ccc2nc(NC(=O)c3cccc(OCc4c(C)noc4C)c3)sc2c1 the results were Ecoli tolC inactive, E coli WT exp inactive, PTK2B oligo ant inactive, PostGolgi ctrl 33 and PostGolgi yeast inactive.
For N#CC(C#N)=C1NC2(CCCC2)Cc2ccccc21 the results were PTK2B oligo ant inactive.
`Cc1ccc2c(n1)CC(C)(C)CC2=O` gave E coli WT exp inactive, Cav3 T inh inactive, PTK2B oligo ant inactive, PostGolgi ctrl inactive and PostGolgi yeast inactive.
For c1ccc(-c2nnc(N3CCOCC3)nc2-c2ccccc2)cc1 the results were Ecoli tolC inactive, E coli WT exp inactive, Cav3 T inh inactive, PTK2B oligo ant inactive, PostGolgi ctrl 54 and PostGolgi yeast inactive.
For O=c1[nH]c(=S)ccn1C1OC(CO)C(O)C1O (configuration not stated) the results were Cav3 T inh inactive.
`O=C(C1=C[C@H](c2ccccc2)C[C@H](OCCCCO)O1)N1CCOCC1` gave Cav3 T inh inactive.
Cc1ccc(NCc2nnc(SCC(=O)N3CCCCC3)n2CC2CCCO2)c(C)c1 (configuration not stated) was read as Ecoli tolC inactive, Cav3 T inh inactive and PTK2B oligo ant inactive.
`O=c1c2c(nc3n1CCCCC3)sc1c(O)c(Br)ccc12` gave E coli WT exp inactive, Cav3 T inh inactive, PTK2B oligo ant inactive, PostGolgi ctrl 53.8 and PostGolgi yeast inactive.
`Cc1ccc(NC(=O)c2ccc(CN3CCc4ccccc4C3)cc2)cc1` gave E coli WT exp inactive, PTK2B oligo ant inactive, PostGolgi ctrl inactive and PostGolgi yeast inactive.
`Cc1nnc(SCc2ccc3c(c2)OCO3)s1` gave E coli WT exp inactive, Cav3 T inh inactive, PTK2B oligo ant inactive, PostGolgi ctrl inactive and PostGolgi yeast inactive.
COc1ccc(-c2noc(CCC(=O)N3CCN(Cc4ccccc4)CC3)n2)cc1 was read as Ecoli tolC inactive, E coli WT exp inactive, PTK2B oligo ant inactive, PostGolgi ctrl inactive and PostGolgi yeast inactive.
`O=C(Nc1ccccc1C(=O)NC(Cc1ccccc1)C(=O)NC1CCCCCC1)c1ccccc1` (configuration not stated) gave E coli WT exp inactive, Cav3 T inh -5.33, PTK2B oligo ant inactive, PostGolgi ctrl inactive and PostGolgi yeast inactive.
Screening CCCn1cc(SCC(=O)Nc2ccc3c(c2)OCO3)c2ccccc21 returned E coli WT exp inactive, Cav3 T inh -4.55, PostGolgi ctrl inactive and PostGolgi yeast inactive.
Screening Cc1ccccc1N1C(=O)c2cccc3c(N(C)CCO)ccc(c23)C1=O returned Ecoli tolC inactive, E coli WT exp inactive, Cav3 T inh -4.25, PTK2B oligo ant inactive, PostGolgi ctrl inactive and PostGolgi yeast inactive.
`COc1ccc(OCC(=O)NNc2c3ccccc3nc3ccccc23)cc1` gave E coli WT exp inactive, Cav3 T inh inactive, PTK2B oligo ant inactive, PostGolgi ctrl inactive and PostGolgi yeast inactive.
For CCCSc1nnc(NC(=O)c2sc3nc(-c4cccs4)ccc3c2N)s1 the results were Ecoli tolC inactive, E coli WT exp inactive, Cav3 T inh -9.92, PTK2B oligo ant inactive, PostGolgi ctrl inactive and PostGolgi yeast inactive.
`COC(=O)C(CC(=O)c1ccc(Cl)cc1)c1ccc(C)cc1` (configuration not stated) gave E coli WT exp inactive, PTK2B oligo ant inactive, PostGolgi ctrl inactive and PostGolgi yeast inactive.
For Cc1cc(C)cc(OCC(=O)N2CCCCCC2)c1 the results were Ecoli tolC inactive, E coli WT exp inactive, Cav3 T inh inactive, PTK2B oligo ant inactive, PostGolgi ctrl 34 and PostGolgi yeast inactive.
For N#Cc1c(N)oc(-c2ccc3c(c2)OCO3)c1-c1ccc2c(c1)OCO2 the results were Ecoli tolC 72.3, E coli WT exp inactive, Cav3 T inh inactive, PTK2B oligo ant inactive, PostGolgi ctrl inactive and PostGolgi yeast inactive.
Screening COc1ccc(OC)c(-c2cc(C(=O)Nc3c(C)nn(Cc4ccccc4)c3C)no2)c1 returned Ecoli tolC inactive, E coli WT exp inactive, Cav3 T inh inactive, PTK2B oligo ant inactive, PostGolgi ctrl 38 and PostGolgi yeast inactive.
For COc1ccc2cc(CCNC(=O)c3ccc(Br)o3)c(=O)[nH]c2c1 the results were Ecoli tolC inactive, E coli WT exp inactive, PostGolgi ctrl 99 and PostGolgi yeast inactive.
Screening O=C(O)CCCCCNCc1ccncc1 returned Ecoli tolC inactive, E coli WT exp inactive, Cav3 T inh inactive, PTK2B oligo ant inactive, PostGolgi ctrl inactive and PostGolgi yeast inactive.
O=C(O)c1nn(-c2ccccc2)c(-c2ccccc2)c1C(=O)c1ccccc1 was read as PTK2B oligo ant inactive.
CCOC(=O)Cc1csc(NC(=O)c2csc3c2CCCC3)n1 was read as Ecoli tolC 64.0, E coli WT exp inactive, Cav3 T inh inactive, PTK2B oligo ant inactive, PostGolgi ctrl inactive and PostGolgi yeast inactive.
`Cc1ccc2cc(C)c3nnc(SCC(=O)Nc4nc5c(s4)CCCC5)n3c2c1` gave E coli WT exp inactive, Cav3 T inh inactive, PostGolgi ctrl inactive and PostGolgi yeast inactive.
CCOC(=O)C1=C(C)OC(N)=C(C#N)C1c1c(C)nn(-c2ccccc2)c1Cl (configuration not stated) was read as Ecoli tolC inactive, E coli WT exp inactive, Cav3 T inh -9.2, PTK2B oligo ant inactive, PostGolgi ctrl inactive and PostGolgi yeast inactive.
